The values below come from ChEMBL document CHEMBL2311299, “New 2-(aryloxy)-3-phenylpropanoic acids as peroxisome proliferator-activated receptor α/γ dual agonists able to upregulate mitochondrial carnitine shuttle system gene expression” (J Med Chem, 2013).

Test [1] concerns the target T1, Peroxisome proliferator-activated receptor alpha (Homo sapiens, UniProt Q07869).
T1 sequence (Q07869 whole entry): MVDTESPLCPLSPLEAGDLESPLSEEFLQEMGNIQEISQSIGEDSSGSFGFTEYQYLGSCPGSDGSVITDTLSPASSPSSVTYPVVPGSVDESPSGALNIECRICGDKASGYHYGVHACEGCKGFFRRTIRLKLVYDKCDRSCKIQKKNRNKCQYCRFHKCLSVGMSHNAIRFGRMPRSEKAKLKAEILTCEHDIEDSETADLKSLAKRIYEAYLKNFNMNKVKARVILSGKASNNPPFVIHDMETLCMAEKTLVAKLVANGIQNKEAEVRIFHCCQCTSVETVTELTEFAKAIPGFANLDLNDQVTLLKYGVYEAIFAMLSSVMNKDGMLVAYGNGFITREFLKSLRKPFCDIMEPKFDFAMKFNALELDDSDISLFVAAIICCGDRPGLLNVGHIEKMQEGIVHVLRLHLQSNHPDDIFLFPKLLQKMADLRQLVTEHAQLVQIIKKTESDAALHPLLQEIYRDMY
As to the kind of experiment: Transactivation of GAL4-fused human PPARalpha ligand binding domain expressed in HepG2 cells after 20 hrs by luciferase reporter gene assay. The class given is cell-based. Put shortly:
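HepG2 cells transiently transfected (calcium phosphate) with Gal4–PPARα-LBD or Gal4–PPARγ-LBD (30 ng), five-Gal4-element TK-luciferase reporter (100 ng) and pCMVβgal (250 ng). 4 h post-transfection, triplicate 20 h ligand treatment up to 10 μM; luciferase read, β-galactosidase measured with ONPG.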

Test [2] has as its target T2, Peroxisome proliferator-activated receptor gamma (Homo sapiens, UniProt P37231).
T2 sequence (P37231 whole entry): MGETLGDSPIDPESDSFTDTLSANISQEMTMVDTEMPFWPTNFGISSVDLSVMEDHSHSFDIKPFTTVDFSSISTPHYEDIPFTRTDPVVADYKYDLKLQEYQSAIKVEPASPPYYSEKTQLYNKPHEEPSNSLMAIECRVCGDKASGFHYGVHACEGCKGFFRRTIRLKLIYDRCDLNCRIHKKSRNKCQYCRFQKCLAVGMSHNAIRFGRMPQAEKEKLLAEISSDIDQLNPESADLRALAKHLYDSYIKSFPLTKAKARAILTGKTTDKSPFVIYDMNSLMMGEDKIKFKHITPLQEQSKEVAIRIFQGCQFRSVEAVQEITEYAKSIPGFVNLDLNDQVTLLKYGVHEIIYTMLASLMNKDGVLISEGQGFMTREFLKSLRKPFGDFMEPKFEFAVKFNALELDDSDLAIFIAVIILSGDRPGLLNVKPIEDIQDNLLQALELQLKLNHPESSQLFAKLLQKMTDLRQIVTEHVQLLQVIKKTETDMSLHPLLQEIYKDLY
In words: Transactivation of GAL4-fused human PPARgamma ligand binding domain expressed in HepG2 cells after 20 hrs by luciferase reporter gene assay. The format is cell-based. In general terms: Reporter assays use an easily measured gene product as a stand-in for the process of interest.

The target of test [3] is T3, Peroxisome proliferator-activated receptor alpha (Homo sapiens) (UniProt Q07869).
T3 sequence (whole entry): T1 sequence (Q07869 whole entry)
In words: Transactivation of GAL4-fused human PPARalpha ligand binding domain expressed in HepG2 cells after 20 hrs by luciferase reporter gene assay relative to WY-14643. The class given is cell-based. Put shortly:
(§1)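 HepG2 cells transiently transfected (calcium phosphate) with Gal4–PPARα-LBD or Gal4–PPARγ-LBD (30 ng), five-Gal4-element TK-luciferase reporter (100 ng) and pCMVβgal (250 ng). 4 h post-transfection, triplicate 20 h ligand treatment up to 10 μM; luciferase read, β-galactosidase measured with ONPG. Efficacy as % of maximal fold induction by Wy-14,643 (α) or rosiglitazone (γ); experiments repeated at least twice.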

In test [4] the target is T4, Peroxisome proliferator-activated receptor gamma (Homo sapiens) (UniProt P37231).
T4 sequence (whole entry): T2 sequence (P37231 whole entry)
As to the kind of experiment: Transactivation of GAL4-fused human PPARgamma ligand binding domain expressed in HepG2 cells up to 10 uM after 20 hrs by luciferase reporter gene assay. The format is cell-based. In a few lines: as §1

Test [5] has as its target T3, Peroxisome proliferator-activated receptor alpha (Homo sapiens). In words: Agonist activity at PPARalpha in human HepG2 cells assessed as upregulation of CPT1 mRNA expression at 1 uM after 24 hrs by RT-PCR analysis relative to control. The format is cell-based. Put shortly: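 Serum-starved HepG2 cells (24 h depletion) exposed for 24 h to 1 μM ligand; untreated cells as control; Wy 14,643 (50 μM) reference. Total RNA from 1 × 10^6 cells, reverse transcribed, CAC or CPT1 transcript quantified by real-time PCR against human actin. Means ± SD of three duplicate independent experiments; one-way ANOVA, Bonferroni test versus control.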

For test [6], the target named is T4, Peroxisome proliferator-activated receptor gamma (Homo sapiens). As to the kind of experiment: Binding affinity to PPARgamma-LBD site B (unknown origin) at 600 uM after 3 hrs by isothermal titration calorimetry assay. In a few lines: (§2)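 ITC at 25 °C on His-tagged PPARγ LBD dialysed into 20 mM Hepes pH 8.0, 1 mM TCEP; DMSO matched (<1%). […] Conditions: ligand 400 μM into 40 μM protein (5); reverse, 400 μM protein into 40 μM ligand (6); 600 μM ligand into 60 μM protein (7); protein 47 μM pre-equilibrated 3 h 1:1 with site-A ligand, titrated with 470 μM ligand (8); reverse titration (9).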
(In general: Isothermal titration calorimetry measures the heat released or taken up as one component is titrated into another.)

Test [7] shares this target. In words: Binding affinity to PPARgamma-LBD site B and site C (unknown origin) at 60 uM after 3 hrs by isothermal titration calorimetry assay. In a few lines: as §2
Test [8] shares this target. In words: Binding affinity to PPARgamma-LBD site A (unknown origin) at 400 uM after 3 hrs by isothermal titration calorimetry assay. Put shortly: as §2
For test [9], the target named is T3, Peroxisome proliferator-activated receptor alpha (Homo sapiens). In words: Agonist activity at PPARalpha in human HepG2 cells assessed as upregulation of CAC mRNA expression at 1 uM after 24 hrs by RT-PCR analysis relative to control. The class given is cell-based. In a few lines:
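Total RNA from 1 × 10^6 cells, reverse transcribed, CAC or CPT1 transcript quantified by real-time PCR against human actin. Means ± SD of three duplicate independent experiments; one-way ANOVA, Bonferroni test versus control.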

Test [10] has the same target. In words: Agonist activity at PPARalpha in human HepG2 cells assessed as upregulation of CPT1 protein expression at 1 uM after 48 hrs by Western blotting analysis relative to control. For orientation: Immunoblotting shows a protein as a band on a membrane.
Test [11] has as its target T4, Peroxisome proliferator-activated receptor gamma (Homo sapiens). As to the kind of experiment: Binding affinity to PPARgamma-LBD site B (unknown origin) in presence of (S)-2-(biphenyl-4-yloxy)-3-phenylpropanoic acid at 470 uM after 3 hrs by isothermal titration calorimetry assay. In a few lines:
as §2

Test [12] deals with T3, Peroxisome proliferator-activated receptor alpha (Homo sapiens). As to the kind of experiment: Agonist activity at PPARalpha in human HepG2 cells assessed as upregulation of CAC protein expression at 1 uM after 48 hrs by Western blotting analysis relative to control.
Test [13] has as its target T4, Peroxisome proliferator-activated receptor gamma (Homo sapiens). In words: Binding affinity to PPARgamma-LBD site A and site B (unknown origin) at 40 uM after 3 hrs by isothermal titration calorimetry assay. Put shortly: as §2

The source made the active and inactive calls. The calls are words filed in the database; no cut-off is given here.

One may read the EC50 as the concentration giving half of the maximal effect. Higher therefore signals lower potency in that assay. As to `CC(C)c1ccccc1-c1ccc(OC(Cc2ccccc2)C(=O)O)cc1` (single isomer, unassigned; form 1) [listing 1 of 2 here], the figures for the EC50 in test [1] and in test [2] were 12 nM and 1000 nM, respectively.

For `CCc1ccccc1-c1ccc(O[C@@H](Cc2ccccc2)C(=O)O)cc1`, the values for the EC50 in test [1] and in test [2] were 12 nM and 1200 nM, respectively. In test [3], this molecule gave an Emax of 143%.

In [3], `O=C(O)[C@H](Cc1ccccc1)Oc1ccc(-c2ccccc2)cc1` registered an Emax of 116%.

As for `CCCc1ccccc1-c1ccc(OC(Cc2ccccc2)C(=O)O)cc1` (racemic), in test [4], the result was Active. Also, the EC50 in test [1] is 240 nM. The same molecule had an Emax in test [3] of 131%.

Regarding `Cc1cccc(C)c1-c1ccc(O[C@@H](Cc2ccccc2)C(=O)O)cc1`, the EC50 in test [1] came to 230 nM; in [2], 2540 nM. Besides, in test [3], the Emax worked out at 123%.

As for `Cc1cc(-c2ccccc2)cc(C)c1O[C@@H](Cc1ccccc1)C(=O)O`, the results for the EC50 in test [1] and in test [2] were 1130 nM and 3100 nM, respectively. Moreover, the Emax in [3] stood at 61%.

In turn, `CC(C)c1ccccc1-c1ccc(OC(Cc2ccccc2)C(=O)O)cc1` (single isomer, unassigned; form 2) [listing 1 of 2 here] had an EC50 in test [1] of 100 nM.

Take `CC(C)(Sc1ccc(CCN(CCCCC2CCCCC2)C(=O)NC2CCCCC2)cc1)C(=O)O`: the result in [5] was Active.

Regarding `COc1ccccc1-c1ccc(O[C@@H](Cc2ccccc2)C(=O)O)cc1`, the results for the half-maximal effective concentration (EC50) in [1] and in test [2] were 130 nM and 2300 nM, respectively. This molecule came in with an Emax in [3] of 124%.

`Cc1ccccc1-c1ccc(O[C@@H](Cc2ccccc2)C(=O)O)cc1`: the EC50 is 67 nM in [1] and 1360 nM in test [2]. Moreover, the Emax in test [3] is 155%.

`Cc1cccc(-c2ccc(OC(Cc3ccccc3)C(=O)O)cc2)c1` (racemic): the values for the concentration giving a half-maximal response (EC50) in test [1] and in [2] were 220 nM and 460 nM, respectively. This molecule also registered an Emax in [3] of 69%.

As for `Cc1ccc(-c2ccc(O[C@@H](Cc3ccccc3)C(=O)O)cc2)cc1`, the EC50 in [1] came out at 210 nM; in test [2], 590 nM. For the same molecule, the Emax in [3] stood at 74%.

With `Cc1cc(-c2ccccc2)ccc1O[C@@H](Cc1ccccc1)C(=O)O`, the values for the half-maximal effective concentration (EC50) in test [1] and in test [2] were 990 nM and 700 nM, respectively. In test [3], this molecule displayed an Emax of 68%.

As to `CC(C)c1ccccc1-c1ccc(OC(Cc2ccccc2)C(=O)O)cc1` (single isomer, unassigned; form 2) [listing 2 of 2 here], the result in test [4] was Active. In addition, the Ka in test [6] turned out to be 1.34 ×10⁵ /M; in test [7], 1.3 ×10⁵ /M. In addition, the Emax in test [3] worked out at 145%.

As to `O=C(O)C(Cc1ccccc1)Oc1ccc(-c2ccccc2CCc2ccccc2)cc1` (racemic), the outcome in [4] was Active. For the same molecule, in test [1], the EC50 is 280 nM. In test [3], this molecule gave an Emax of 73%.

Turning to `Cc1cc(OC(Cc2ccccc2)C(=O)O)cc(C)c1-c1ccccc1` (racemic), the EC50 is 2100 nM in test [1] and 2040 nM in [2]. The molecule also had an Emax in test [3] of 50%.

On to `Cc1cc(O[C@@H](Cc2ccccc2)C(=O)O)ccc1-c1ccccc1`, for which the concentration for a half-maximal effect (EC50) in test [1] was 80 nM; in test [2] it was 700 nM. For the same molecule, in test [3], the Emax was 120%.

As for `Cc1ccccc1-c1ccc(O[C@@H](Cc2ccccc2)C(=O)O)cc1C`, the half-maximal effective concentration (EC50) in test [1] is 31 nM; in test [2], 640 nM. For the same molecule, in test [3], the Emax turned out to be 133%.

Consider `CCCCCc1ccccc1-c1ccc(OC(Cc2ccccc2)C(=O)O)cc1` (racemic), for which the result in test [4] was Active. Besides, the concentration for a half-maximal effect (EC50) in test [1] is 500 nM. The same molecule returned an Emax in test [3] of 107%.

In the case of `CC(C)c1ccccc1-c1ccc(OC(Cc2ccccc2)C(=O)O)cc1` (single isomer, unassigned; form 1) [listing 2 of 2 here], the figures for the fold change (FC) in test [5] and in test [9] were 2.3 and 1.5, respectively. Besides, the results for the Ka in test [8], in test [11] and in [13] were 3.6 ×10⁵ /M, 1.87 ×10⁵ /M and 3.1 ×10⁵ /M, respectively. The Emax in test [3] came to 147%. The result in test [10] and in test [12] was Active.

With `O=C(O)[C@H](Cc1ccccc1)Oc1ccc(-c2ccccc2C(F)(F)F)cc1`, the EC50 in [1] was determined as 22 nM; in test [2], 1000 nM. The molecule also yielded an Emax in [3] of 126%.

On to `Cc1cccc(Nc2cc(Cl)nc(SCC(=O)O)n2)c1C`, for which the outcome in test [4] was inactive.

As for `O=C(O)[C@H](Cc1ccccc1)Oc1ccc(-c2ccccc2-c2ccccc2)cc1`, the EC50 in test [1] was 44 nM; in test [2], 1400 nM. In addition, in [3], the Emax is 132%.

On to `O=C(O)[C@H](Cc1ccccc1)Oc1ccc(-c2ccccc2F)cc1`, for which the EC50 was determined as 120 nM in [1] and 690 nM in test [2]. Also, the Emax in test [3] was determined as 68%.
